Assays:
[1] = tested on: BxPC3 human pancreatic cancer cells; assay: CyQUANT viability assay, BxPC3; format: cell-based; settings: 72 hours, compared to the control
Summary of the method: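 BxPC3 cells (DMEM, 10% FBS, 1% pen-strep-glutamine; passages 10–20) were seeded at 5 × 10^3/well. After 24 h they were exposed to test compound for 72 h, with 0.1% DMSO final. Medium was removed, then CyQUANT Direct nucleic acid stain plus background suppressor in HBSS was added for 1 h at 37 °C. Whole-well fluorescence was laser-scanned (Ex 488/Em 520, 100 μm pixels) and normalised to control (100% viability). At least 3 independent experiments, at least 4 replicates each.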

BxPC3 cells = assay: xCELLigence real time monitoring of cell proliferation, BxPC3; format: cell-based, human
GL261-Luc cells = assay: xCELLigence real time monitoring of cell proliferation, GL261-Luc; format: cell-based, mouse; settings: for reduction of cell index: 72 hours
[2] = tested on: primary cultured mouse astrocytes; assay: xCELLigence real time monitoring of cell proliferation, primary mouse astrocytes; format: cell-based; settings: for reduction of cell index: primary cultured mouse astrocytes, after 72 hours
[3] = tested on: caspase 3/7 activation in GL261-Luc cells; assay: Caspase 3/7 assay, GL261-Luc; format: cell-based, mouse; settings: 72 hours; for increase in caspase 3/7 activation (apoptosis): 256 μM
Summary of the method: (§1)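 BxPC3 (5 × 10^3/well) or GL261-Luc (3 × 10^3/well) cells in DMEM, 10% FBS, 1% pen-strep-glutamine. After 24 h, exposed to test compound for 72 h in medium with 0.1% DMSO final. CellEvent caspase-3/7 green reagent added for 1 h at 37 °C. Whole-well fluorescence imaged (Ex 488/Em 520). Cells then fixed (3.7% PFA), permeabilised (0.3% Triton X-100), BSA-blocked and stained with CellTag 700 (Ex 685/Em 720). Caspase signal normalised to cell number, then expressed as fold over control. At least 3 independent experiments, at least 4 replicates each.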

[4] = tested on: caspase 3/7 activation in BxPC3 cells; assay: Caspase 3/7 assay, BxPC3; format: cell-based, human; settings: 72 hours; for increase in caspase 3/7 activation (apoptosis): 256 μM
Summary of the method: as §1

[5] = BxPC3 cells, 128 μM, after 72 hours, compared to the control
[6] = 128 μM, normalised to cell number (CellTag 700)

Compound	reduction of viability (CyQUANT) ([1]; 128 μM)	reduction of cell index (BxPC3 cells; [5])	reduction of cell index (GL261-Luc cells; 128 μM)	reduction of cell index ([2]; 128 μM)	reduction of viability (CyQUANT) ([1]; 256 μM)	increase in caspase 3/7 activation (apoptosis) [3]	reduction of cell index (BxPC3 cells; BxPC3 cells, 256 μM, 72 hours)	increase in caspase 3/7 activation (apoptosis) [4]	reduction of cell index (GL261-Luc cells; 256 μM)	reduction of cell index ([2]; 256 μM)	other results
Oc1ccccc1 [phenol]	no significant effect	no significant effect	no significant effect	11–17%							
CC(C)OC(=O)[C@H](C)N [L-alanine isopropyl ester]					no significant effect	no significant increase	no significant effect	no significant increase	no significant effect	11–17%	
C[C@H](N)C(=O)OCc1ccccc1 [L-alanine benzyl ester]					no significant effect	no significant increase	no significant effect	no significant increase	no significant effect	11–17%	
Oc1cccc2ccccc12 [1-naphthol, 1-Naphthol]											time until cytotoxicity began (GL261-Luc cells; 128 μM): 28 h
Oc1ccc2ccccc2c1 [2-naphthol]											activity in real-time xCELLigence experiments (BxPC3 cells; 16 μM): notable activity; time until cell index declined (BxPC3 cells; BxPC3 cells, 128 μM): 8 h; ED50 (cell index) (BxPC3 cells; BxPC3 cells, 72-hour exposure time, xCELLigence): 21 µM; fold greater cytotoxicity than 1-naphthol (BxPC3 cells; BxPC3 cells, real time xCELLigence monitoring): 4 fold; time until cell index declined ([2]; primary cultured astrocytes, 128 μM): ≤ 4 h
OCc1ccccc1O [salicyl alcohol]	no significant effect	no significant effect	no significant effect	11–17%							increase in caspase 3/7 activation [3, 6]: no effect; increase in caspase 3/7 activation [4, 6]: no effect
